The source of these data is ChEMBL document CHEMBL1250511, “Discovery of pyridazinopyridinones as potent and selective p38 mitogen-activated protein kinase inhibitors” (J Med Chem, 2010).

In general, IC50 refers to the concentration that gives 50% inhibition. A word on the half-life: it is the time needed for the level to fall by half in the phase considered. For orientation: AUC means concentration integrated over time. Read a high AUC as high exposure. By bioavailability is commonly meant dose-corrected exposure relative to a reference, in per cent. As a reminder, the clearance is the volume of plasma or blood freed of the substance per unit of time. A low value points to inefficient removal. Broadly, the ED50 is the midpoint of the dose-response relation.

Data set [1] addresses Mitogen-activated protein kinase 14 (Homo sapiens, UniProt Q16539). In words: Inhibition of p38alpha MAP kinase.
The subject of the next data set is THP-1. As to the kind of experiment: Antiinflammatory activity in human THP1 cells assessed as inhibition of LPS-induced TNFalpha production after 3 hrs. The conditions noted are these: THP-1, 3 h. In kind it is functional, cell-based. In short, it runs like this: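 THP-1 cells (1.5 × 10^6/mL in RPMI 1640, 10% heat-inactivated FBS, 30 μM βME) given 3-fold serial DMSO dilutions of compound, then LPS. Incubation 3 h at 37 °C, 5% CO2. Secreted TNFα measured in medium by MSD electrochemiluminescence. Results expressed as percent of control relative to DMSO (HI) and no-LPS (LO) wells.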

Data set [2] in a line: Antiinflammatory activity in human whole blood cells assessed as inhibition of TNF-alpha-induced IL8 production after 16 to 18 hrs. In kind it is functional, cell-based. In short, it runs like this:
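Heparinized blood from healthy, nonmedicated volunteers (final 50% in RPMI 1640/10% human AB serum) was preincubated 1 h at 37 °C, 5% CO2 with ten-point compound titrations. It was then stimulated with TNFα (final 1 nM) overnight (16-18 h). Plasma IL-8 was measured by MSD ECL sandwich immunoassay.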

The nature of data set [3]: Volume of distribution at steady state in Sprague-Dawley rat at 2 mg/kg, iv. Details: dose 2 mg/kg, route intravenous. It counts as ADME, organism-based. The conditions noted are these: in vivo, read-out: Vdss. In short, it runs like this: (§1)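 Single iv dose of 2.0 mg/kg, formulated in DMSO.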
Data set [4] in a line: Half life in Sprague-Dawley rat at 2 mg/kg, iv. To be noted: in vivo. Details: dose 2 mg/kg, route intravenous. In kind it is ADME, organism-based. In short, it runs like this: as §1
The nature of data set [5]: AUC in Sprague-Dawley rat at 2 mg/kg, po. In kind it is ADME, organism-based. Further details: dose 2 mg/kg, route oral. To be noted: plasma.
Data set [6] can be described thus: Oral bioavailability in Sprague-Dawley rat at 2 mg/kg. In kind it is ADME, organism-based. The conditions noted are these: in vivo.
Data set [7] is described as follows: Clearance in Sprague-Dawley rat at 2 mg/kg, iv. In kind it is ADME, organism-based. Further details: dose 2 mg/kg, route intravenous. To be noted: in vivo. In short, it runs like this: as §1
Data set [8] is filed under the species Rattus norvegicus. In words: Antiarthritic activity in Lewis rat assessed as reduction in collagen-induced paw swelling. In kind it is functional. In short, it runs like this:
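Arthritis induced by intradermal porcine type II collagen emulsified 1:1 in incomplete Freund's adjuvant. Animals were grouped at disease onset (10-12 days post-immunization) and dosed orally once daily for 7 days. Paw diameter was measured daily on days 0-7. Area under the paw-swelling curve gave percent inhibition versus vehicle.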

In data set [9] the test system is Rattus norvegicus. In words: Antiinflammatory activity in po dosed Lewis rat assessed as inhibition of LPS-induced TNFalpha production administered 1 hrs prior to LPS challenge after 90 mins.

Sequence of Mitogen-activated protein kinase 14 (Q16539 whole entry): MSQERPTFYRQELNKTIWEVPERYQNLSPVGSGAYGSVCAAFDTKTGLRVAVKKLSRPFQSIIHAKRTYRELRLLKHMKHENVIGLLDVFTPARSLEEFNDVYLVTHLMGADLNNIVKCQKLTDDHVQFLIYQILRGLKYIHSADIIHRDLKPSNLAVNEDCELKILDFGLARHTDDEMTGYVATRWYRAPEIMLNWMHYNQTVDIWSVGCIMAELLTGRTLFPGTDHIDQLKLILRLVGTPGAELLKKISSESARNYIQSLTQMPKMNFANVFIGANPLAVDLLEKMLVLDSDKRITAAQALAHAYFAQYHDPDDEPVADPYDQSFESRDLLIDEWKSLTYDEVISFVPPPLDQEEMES

`Cc1ccc(C(=O)O)cc1-c1cc2cnnc(-c3ccc(F)cc3F)c2n(C)c1=O`: the half-maximal inhibitory concentration (IC50) in [1] was greater than 1000 nM; with THP-1, greater than 2500 nM; in data set [2] it was greater than 2500 nM.

Consider `Cn1c(=O)c(Cc2ccc(F)cc2F)cc2cnnc(-c3ccc(F)cc3F)c21`, for which the IC50 in [1] worked out at 6.1 nM; in the data set on THP-1, 49 nM; in data set [2], 213 nM.

As to `Cn1c(=O)c(Cc2ccc(F)cc2)cc2cnnc(-c3ccc(F)cc3F)c21`, the IC50 is 55.8 nM in data set [1], 197 nM in the data set on THP-1 and 697 nM in data set [2].

As to `Cn1c(=O)c(Oc2ccc(F)cc2F)cc2cnnc(-c3ccc(F)cc3F)c21`, the IC50 in the data set with THP-1 was determined as 107 nM; in data set [2], 70.5 nM.

Turning to `Cn1c(=O)c(Oc2ccc(F)cc2)cc2cnnc(-c3ccc(F)cc3F)c21`, the IC50 in data set [1] amounted to 78 nM; in the data set on THP-1, 235 nM; in [2], 227 nM.

Take `CN(c1ccc(F)cc1)c1cc2cnnc(-c3ccc(F)cc3F)c2n(C)c1=O`: the figures for the IC50 (in data set [1]; in the data set with THP-1; in [2]) were 299 nM, 1140 nM and 1240 nM, respectively.

With `Cn1c(=O)c(Nc2ccc(F)cc2)cc2cnnc(-c3ccc(F)cc3F)c21`, the values for the half-inhibitory concentration (IC50) (with THP-1; in [2]) were 13.7 nM and 61.9 nM, respectively.

Turning to `Cn1c(=O)c(Nc2ccc(F)cc2F)cc2cnnc(-c3ccc(F)cc3F)c21`, the IC50 was 0.9 nM in data set [1], 4.5 nM in the data set with THP-1 and 11.7 nM in data set [2].

For `Cn1c(=O)c(Nc2ccc(F)cn2)cc2cnnc(-c3ccc(F)cc3F)c21`, the IC50 (in the data set on THP-1; in data set [2]) was greater than 2500 nM in each case.

`Cn1c(=O)c(Nc2ncc(F)cc2F)cc2cnnc(-c3ccc(F)cc3F)c21`: the results for the 50% inhibitory concentration (IC50) (in the data set with THP-1; in [2]) were 982 nM and greater than 2500 nM, respectively.

As to `Cc1cnc(C(=O)NC2CC2)cc1-c1cc2cnnc(-c3ccc(F)cc3F)c2n(C)c1=O`, the IC50 in [1] was 14.5 nM; in the data set on THP-1 it was 80.5 nM; in data set [2] it was 63.3 nM.

In the case of `Cn1c(=O)c(-c2cc(C(=O)NC3CC3)ccc2Cl)cc2cnnc(-c3ccc(F)cc3F)c21`, the half-inhibitory concentration (IC50) in data set [1] came out at 2.6 nM; in the data set with THP-1, 6.3 nM; in [2], 8.3 nM.

For `Cc1c(F)cc(C(=O)NC2CC2)cc1-c1cc2cnnc(-c3ccc(F)cc3F)c2n(C)c1=O`, the values for the IC50 (in [1]; with THP-1; in [2]) were 1.4 nM, 1.1 nM and 1.6 nM, respectively. Moreover, the Vd in data set [3] worked out at 1.19 L/kg. In data set [4], this compound had a half-life of 280 min. In addition, the AUC in data set [5] came out at 6740 ng·h/mL. The bioavailability in data set [6] turned out to be 55%.

Turning to `Cc1ccc(C(=O)NC2(C)CC2)cc1-c1cc2cnnc(-c3ccc(F)cc3F)c2n(C)c1=O`, the IC50 in [1] was determined as 3.1 nM; in the data set with THP-1 it was 14.5 nM; in data set [2], 27.4 nM.

In the case of `Cc1ccc(C(=O)NC2CC2)cc1-c1cc2cnnc(-c3ccc(F)cc3F)c2n(C)c1=O`, the IC50 in data set [1] came out at 2.7 nM; with THP-1, 2.1 nM; in data set [2], 1.8 nM. The compound further showed a clearance in data set [7] of 3.83 mL/min/kg. Also, in data set [3], the Vd is 1.04 L/kg. In data set [4], this compound had a half-life of 184 min. In addition, the area under the curve (AUC) in data set [5] turned out to be 7630 ng·h/mL. This compound also yielded a bioavailability in data set [6] of 86%. Also, the results for the median effective dose (ED50) in the data set listed under Rattus norvegicus [8] and with Rattus norvegicus [9] were 0.03 mg/kg and 0.06 mg/kg, respectively.

Consider `CNC(=O)c1ccc(C)c(-c2cc3cnnc(-c4ccc(F)cc4F)c3n(C)c2=O)c1`, for which the IC50 in the data set with THP-1 stood at 24.3 nM; in [2], 30 nM.

Take `Cc1ccc(C(N)=O)cc1-c1cc2cnnc(-c3ccc(F)cc3F)c2n(C)c1=O`: the figures for the IC50 (in [1]; in the data set on THP-1; in data set [2]) were 2.7 nM, 19.3 nM and 21.3 nM, respectively.
